Source: ChEMBL document CHEMBL1641572, “Vasorelaxant effect of flavonoids through calmodulin inhibition: Ex vivo, in vitro, and in silico approaches” (Bioorg Med Chem, 2011)
The source made the active and inactive calls. No cut-off for these calls is given here.

Tests used:
Calmodulin-1 [1] = biological target: T1, Calmodulin-1 (Homo sapiens, UniProt P0DP23); assay: Inhibition of human recombinant calmodulin assessed as inhibition of calmodulin-sensitive cAMP phosphodiesterase activation after 15 mins by spectrophotometric analysis
Aorta [2] = assay: Vasorelaxant activity in Wistar rat endothelium-intact thoracic aortic ring assessed as inhibition of noradrenaline-induced contraction treated after noradrenaline challenge measured after 60 mins; type: functional, tissue-based; conditions: for IC50: 1 h
How it was run: (§1)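 Thoracic aortic rings (3–5 mm) from Wistar rats (200–300 g), endothelium intact or manually removed, were held in Krebs at 37 °C gassed O2/CO2 (9:1) at 3.0 g resting tension. Three NA (0.1 µM) primings were given; endothelium status was checked by carbachol (1 µM) relaxation. Rings precontracted with NA received compounds in quarter-log cumulative concentrations under isometric recording. n=6 animals.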

Aorta [3] = assay: Vasorelaxant activity in Wistar rat endothelium-denuded thoracic aortic ring assessed as inhibition of noradrenaline-induced contraction treated after noradrenaline challenge measured after 60 mins; type: functional, tissue-based; conditions: for IC50: 1 h; how it was run: as §1
Aorta [4] = assay: Vasorelaxant activity in Wistar rat endothelium-intact thoracic aortic ring assessed as inhibition of noradrenaline-induced contraction treated after noradrenaline challenge measured after 60 mins relative to control; type: functional; conditions: 1 h
Aorta [5] = assay: Vasorelaxant activity in Wistar rat endothelium-denuded thoracic aortic ring assessed as inhibition of noradrenaline-induced contraction treated after noradrenaline challenge measured after 60 mins relative to control; type: functional; conditions: 1 h
Calmodulin-1 [6] = biological target: T1, Calmodulin-1; assay: Ratio of chlorpromazine IC50 to compound IC50 for human recombinant calmodulin
Aorta [7] = assay: Vasorelaxant activity in Wistar rat endothelium-intact thoracic aortic ring assessed as inhibition of noradrenaline-induced contraction treated after noradrenaline challenge measured after 60 mins in presence of chlorpromazine; type: functional, tissue-based
How it was run: (§2)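 Rat aortic rings (endothelium intact or denuded) in 37 °C Krebs under 3.0 g tension were preincubated with chlorpromazine (1 µM). They were then contracted with NA, and compound was added in quarter-log cumulative concentrations while isometric tension was recorded. n=6 animals.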

Aorta [8] = assay: Vasorelaxant activity in Wistar rat endothelium-denuded thoracic aortic ring assessed as inhibition of noradrenaline-induced contraction treated after noradrenaline challenge measured after 60 mins in presence of chlorpromazine; type: functional, tissue-based; how it was run: as §2
Calmodulin-1 [9] = biological target: T1, Calmodulin-1; assay: Inhibition of calmodulin assessed as inhibition of calmodulin-calcium-PDE1 complex formation
How it was run: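 Human recombinant CaM (0.08 µg) was preincubated 30 min with 0.015 units bovine-brain PDE1 and 0.063 units 5'-nucleotidase in Tris–HCl/imidazole buffer with Mg acetate, 2.5 mM CaCl2 and BSA, pH 7.0. Compounds at 0.5–65 µM in ACN/water (1:1) were added for 30 min. cAMP started a 15-min reaction, and malachite green read phosphate at 700 nm. IC50 came from hyperbolic fit, n≥6.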

Calmodulin-1 [10] = biological target: T1, Calmodulin-1; assay: Inhibition of calmodulin assessed as inhibition of calmodulin-calcium-[…] complex formation

## O=C1C[C@@H](c2ccc(O)cc2)Oc2cc(O)cc(O)c21
Calmodulin-1 [1]
  inhibition: Dose-dependent effect

## O=c1cc(-c2ccccc2)oc2ccc(O)cc12 [6-HYDROXYFLAVONE]
Aorta [2]
  inhibition: Dose-dependent effect
  IC50: 20.8 µM
Aorta [3]
  inhibition: Dose-dependent effect
  IC50: 112 µM
Aorta [4]
  Emax: 105%
Aorta [5]
  Emax: 51.8%
Calmodulin-1 [1]
  IC50: 5.17 µM
  inhibition: Dose-dependent effect
Calmodulin-1 [6]
  Ratio IC50: 3.89
Aorta [7]
  Activity: Active
Aorta [8]
  Activity: Active

## O=c1cc(-c2ccccc2)oc2cc(O)ccc12 [7-HYDROXYFLAVONE]
Aorta [2]
  inhibition: Dose-dependent effect
  IC50: 37.8 µM
Aorta [3]
  inhibition: Dose-dependent effect
  IC50: 167 µM
Aorta [4]
  Emax: 80.6%
Aorta [5]
  Emax: 40.4%
Calmodulin-1 [1]
  IC50: 37.1 µM
  inhibition: Dose-dependent effect
Calmodulin-1 [6]
  Ratio IC50: 0.54

## C[N+](C)(C)CCOC(N)=O [CARBACHOL]
Aorta [2]
  IC50: 0.79 µM
Aorta [4]
  Emax: 88.6%

## O=c1cc(-c2ccccc2)oc2cc(O)cc(O)c12 [CHRYSIN]
Aorta [2]
  inhibition: Dose-dependent effect
  IC50: 75.7 µM
Aorta [3]
  inhibition: Dose-dependent effect
  IC50: 107 µM
Aorta [4]
  Emax: 44.8%
Aorta [5]
  Emax: 16%
Calmodulin-1 [1]
  IC50: 33.4 µM
  inhibition: Dose-dependent effect
Calmodulin-1 [6]
  Ratio IC50: 1.03

## O=c1cc(-c2ccccc2)oc2ccccc12 [FLAVONE]
Aorta [2]
  inhibition: Dose-dependent effect
  IC50: 46 µM
Aorta [3]
  inhibition: Dose-dependent effect
  IC50: 203 µM
Aorta [4]
  Emax: 98.6%
Aorta [5]
  Emax: 81%
Calmodulin-1 [1]
  IC50: 102 µM
  inhibition: Dose-dependent effect
Calmodulin-1 [6]
  Ratio IC50: 0.34

## O=c1c(O)c(-c2ccccc2)oc2ccccc12 [FLAVONOL]
Aorta [2]
  inhibition: Dose-dependent effect
  IC50: 204 µM
Aorta [3]
  inhibition: Dose-dependent effect
  IC50: 248 µM
Aorta [4]
  Emax: 67.8%
Aorta [5]
  Emax: 29.8%
Calmodulin-1 [1]
  IC50: 55.2 µM
  inhibition: Dose-dependent effect
Calmodulin-1 [6]
  Ratio IC50: 0.36

## COc1ccc([C@@H]2CC(=O)c3c(O)cc(O[C@@H]4O[C@H](CO[C@@H]5O[C@@H](C)[C@H](O)[C@@H](O)[C@H]5O)[C@@H](O)[C@H](O)[C@H]4O)cc3O2)cc1O [HESPERIDIN]
Calmodulin-1 [9]
  IC50: 74 µM
Calmodulin-1 [10]
  IC50: 70 µM

## COC(=O)C1=C(C)NC(C)=C(C(=O)OC)C1c1ccccc1[N+](=O)[O-] [NIFEDIPINE]
Aorta [3]
  IC50: 0.02 µM
Aorta [5]
  Emax: 102%

## O=c1c(O)c(-c2ccc(O)c(O)c2)oc2cc(O)cc(O)c12 [QUERCETIN]
Aorta [2]
  inhibition: Dose-dependent effect
  IC50: 162 µM
Aorta [3]
  inhibition: Dose-dependent effect
  IC50: 222 µM
Aorta [4]
  Emax: 83.2%
Aorta [5]
  Emax: 43.2%
Calmodulin-1 [1]
  IC50: 13 µM
  inhibition: Dose-dependent effect
Calmodulin-1 [6]
  Ratio IC50: 2.82
